Test results published in ChEMBL document CHEMBL1781919, “Synthesis and anticonvulsant properties of 1-(amino-N-arylmethanethio)-3-(1-substituted benzyl-2, 3-dioxoindolin-5-yl) urea derivatives” (Eur J Med Chem, 2011).
Active and inactive are the calls of the source. No cut-off for these calls is given here.

Tests used:
Mus musculus [1] = test: Anticonvulsant activity in mouse assessed as protection against subcutaneous pentylenetetrazole-induced seizures at 30 mg/kg, ip after 4 hrs; type: functional, organism-based; parameters: dose 30 mg/kg
Mus musculus [2] = test: Anticonvulsant activity in mouse assessed as protection against maximal electroshock-induced seizures at 100 mg/kg, ip after 0.5 hrs; type: functional, organism-based; parameters: dose 100 mg/kg
Procedure, shortened: (§1)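 Mouse Test 1: i.p. dosing at 0.01 mL/g. Sets of one, three and one animals receive 30, 100 and 300 mg/kg respectively, each tested at 0.5 h and 4.0 h. Score is N/F, the number of animals protected over the number tested. Screening performed by NINDS following the ADD program protocol.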

Mus musculus [3] = test: Anticonvulsant activity in mouse assessed as protection against subcutaneous pentylenetetrazole-induced seizures at 30 mg/kg, ip after 0.5 hrs; type: functional, organism-based; parameters: dose 30 mg/kg
Mus musculus [4] = test: Anticonvulsant activity in mouse assessed as protection against subcutaneous pentylenetetrazole-induced seizures at 300 mg/kg, ip after 0.5 hrs; type: functional, organism-based; parameters: dose 300 mg/kg
[5] = Octanol-phosphate buffer partition coefficient, log P of the compound; type: physicochemical
Procedure, shortened: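 Octanol and phosphate buffer partition run at room temperature (29 °C). After separation, the phases are membrane-filtered and drug in the aqueous phase is measured by UV. PC = (Ct − Ca)/Ca, where Ct is total drug concentration and Ca is aqueous-phase concentration.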

Mus musculus [6] = test: Anticonvulsant activity in mouse assessed as protection against subcutaneous pentylenetetrazole-induced seizures at 300 mg/kg, ip after 4 hrs; type: functional, organism-based; parameters: dose 300 mg/kg
Mus musculus [7] = test: Neurotoxicity in mouse assessed as minimum motor impairment at 300 mg/kg, ip after 4 hrs by rotarod test; type: toxicity, organism-based; parameters: dose 300 mg/kg, route intraperitoneal; details: in vivo
Procedure, shortened: (§2)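 Rotorod test for minimal motor impairment in mice given 30, 100 or 300 mg/kg i.p. at 0.01 mL/g, using sets of one, three and one animals, at 0.5 h and 4.0 h. Animals are observed at each dose and time. Score is N/F, the number showing toxicity over the number tested.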

Mus musculus [8] = test: Neurotoxicity in mouse assessed as minimum motor impairment at 100 mg/kg, ip after 4 hrs by rotarod test; type: toxicity, organism-based; parameters: dose 100 mg/kg, route intraperitoneal; details: in vivo; procedure, shortened: as §2
Mus musculus [9] = test: Neurotoxicity in mouse assessed as minimum motor impairment at 30 mg/kg, ip after 4 hrs by rotarod test; type: toxicity, organism-based; parameters: dose 30 mg/kg, route intraperitoneal; details: in vivo; procedure, shortened: as §2
Mus musculus [10] = test: Anticonvulsant activity in mouse assessed as protection against maximal electroshock-induced seizures at 300 mg/kg, ip after 0.5 hrs; type: functional, organism-based; parameters: dose 300 mg/kg; procedure, shortened: as §1
Mus musculus [11] = test: Anticonvulsant activity in mouse assessed as protection against maximal electroshock-induced seizures at 30 mg/kg, ip after 4 hrs; type: functional, organism-based; parameters: dose 30 mg/kg; procedure, shortened: as §1
Mus musculus [12] = test: Neurotoxicity in mouse assessed as minimum motor impairment at 100 mg/kg, ip after 0.5 hrs by rotarod test; type: toxicity, organism-based; parameters: dose 100 mg/kg, route intraperitoneal; details: in vivo; procedure, shortened: as §2
Mus musculus [13] = test: Anticonvulsant activity in mouse assessed as protection against maximal electroshock-induced seizures at 300 mg/kg, ip after 4 hrs; type: functional, organism-based; parameters: dose 300 mg/kg; procedure, shortened: as §1
Mus musculus [14] = test: Neurotoxicity in mouse assessed as minimum motor impairment at 300 mg/kg, ip after 0.5 hrs by rotarod test; type: toxicity, organism-based; parameters: dose 300 mg/kg, route intraperitoneal; details: in vivo; procedure, shortened: as §2
Mus musculus [15] = test: Anticonvulsant activity in mouse assessed as protection against subcutaneous pentylenetetrazole-induced seizures at 100 mg/kg, ip after 0.5 hrs; type: functional, organism-based; parameters: dose 100 mg/kg
Mus musculus [16] = test: Anticonvulsant activity in mouse assessed as protection against subcutaneous pentylenetetrazole-induced seizures at 100 mg/kg, ip after 4 hrs; type: functional, organism-based; parameters: dose 100 mg/kg
Mus musculus [17] = test: Anticonvulsant activity in mouse assessed as protection against maximal electroshock-induced seizures at 100 mg/kg, ip after 4 hrs; type: functional, organism-based; parameters: dose 100 mg/kg; procedure, shortened: as §1
Mus musculus [18] = test: Anticonvulsant activity in mouse assessed as protection against maximal electroshock-induced seizures at 30 mg/kg, ip after 0.5 hrs; type: functional, organism-based; parameters: dose 30 mg/kg; procedure, shortened: as §1
Mus musculus [19] = test: Neurotoxicity in mouse assessed as minimum motor impairment at 30 mg/kg, ip after 0.5 hrs by rotarod test; type: toxicity, organism-based; parameters: dose 30 mg/kg, route intraperitoneal; details: in vivo; procedure, shortened: as §2

| logP [5] | SMILES | Activity (Mus musculus [1]) | Activity (Mus musculus [2]) | Activity (Mus musculus [3]) | Activity (Mus musculus [4]) | Activity (Mus musculus [6]) | Activity (Mus musculus [7]) | Activity (Mus musculus [8]) | Activity (Mus musculus [9]) | Activity (Mus musculus [10]) | Activity (Mus musculus [11]) | Activity (Mus musculus [12]) | Activity (Mus musculus [13]) | Activity (Mus musculus [14]) | Activity (Mus musculus [15]) | Activity (Mus musculus [16]) | Activity (Mus musculus [17]) | Activity (Mus musculus [18]) | Activity (Mus musculus [19]) |
| --- | --- | --- | --- | --- | --- | --- | --- | --- | --- | --- | --- | --- | --- | --- | --- | --- | --- | --- | --- |
| 3.72 | Cc1cccc(NC(=S)NC(=O)Nc2ccc3c(c2)C(=O)C(=O)N3Cc2ccccc2Cl)c1 | inactive | inactive | inactive | inactive | Active | Non-toxic | Non-toxic | Non-toxic | inactive | inactive | Non-toxic | Active | Non-toxic | inactive | inactive | inactive | inactive | Non-toxic |
| 2.4 | COc1cccc(NC(=S)NC(=O)Nc2ccc3c(c2)C(=O)C(=O)N3Cc2ccccc2)c1 | inactive | inactive | inactive | inactive | inactive | Non-toxic | Non-toxic | Non-toxic | inactive | inactive | Non-toxic | inactive | Non-toxic | inactive | inactive | inactive | inactive | Non-toxic |
| 3.18 | COc1ccccc1NC(=S)NC(=O)Nc1ccc2c(c1)C(=O)C(=O)N2Cc1ccccc1Cl | inactive | inactive | inactive | inactive | inactive | Non-toxic | Non-toxic | Non-toxic | inactive | inactive | Non-toxic | inactive | Non-toxic | inactive | inactive | inactive | inactive | Non-toxic |
